Results pooled from the literature.
Compare with care: the assays were run in different laboratories.
Target: Inhibitor of nuclear factor kappa-B kinase subunit alpha (CHUK, Homo sapiens, UniProt O15111)
Sequence (O15111 1-745, as in one of the studies): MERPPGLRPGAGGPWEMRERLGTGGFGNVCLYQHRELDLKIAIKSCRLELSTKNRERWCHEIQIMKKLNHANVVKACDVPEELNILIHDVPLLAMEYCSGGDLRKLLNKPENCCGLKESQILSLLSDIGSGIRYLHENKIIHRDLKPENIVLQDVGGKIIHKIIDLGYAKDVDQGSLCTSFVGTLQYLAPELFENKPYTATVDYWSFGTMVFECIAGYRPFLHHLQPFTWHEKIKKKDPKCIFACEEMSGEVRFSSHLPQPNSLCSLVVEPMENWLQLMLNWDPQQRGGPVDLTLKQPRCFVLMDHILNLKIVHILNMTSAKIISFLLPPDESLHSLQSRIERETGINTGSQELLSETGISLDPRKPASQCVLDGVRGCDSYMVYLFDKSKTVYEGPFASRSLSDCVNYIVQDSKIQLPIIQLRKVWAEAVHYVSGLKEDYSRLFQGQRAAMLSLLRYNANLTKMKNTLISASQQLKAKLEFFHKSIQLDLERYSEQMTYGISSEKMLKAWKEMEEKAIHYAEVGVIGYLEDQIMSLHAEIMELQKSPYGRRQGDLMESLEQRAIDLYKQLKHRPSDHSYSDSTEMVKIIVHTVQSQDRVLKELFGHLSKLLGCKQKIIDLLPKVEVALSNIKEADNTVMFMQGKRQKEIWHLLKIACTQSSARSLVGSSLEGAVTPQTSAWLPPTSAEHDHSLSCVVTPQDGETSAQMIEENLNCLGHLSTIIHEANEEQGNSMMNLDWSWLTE

SMILES | test | conditions | remaining binding
O=C(Nc1cnc(Oc2ccc(F)cc2)nc1)N1CCc2ncccc2[C@@H]1c1ccc(F)cc1 | cell-free assay, competition with immobilised ligand | 1 µM | 100%
FC(F)(F)Oc1cccc(-c2cnc3ccc(-c4ccncc4)nn23)c1 | cell-free assay, competition with immobilised ligand | 5 µM | 39%
Cc1cnn2ncc(-c3ccnc(N(C)C)n3)c2c1 | binding | 1 µM | 69%
C[C@@H]1CN(c2ccc3ncc(-c4ccc5[nH]nc(C6CC6)c5c4)n3n2)C[C@H](C)O1 | binding, competition with immobilised ligand | 50 nM | 86%
F[C@@H]1CCN(c2nccc(-c3cnn4ncccc34)n2)C1 | binding | 1 µM | 100%
O=C(NS(=O)(=O)c1ccc(NCC2CCOCC2)c([N+](=O)[O-])c1)c1ccc(N2CCN(Cc3ccc(C(F)(F)F)cc3-c3ccc(Cl)cc3)CC2)cc1Oc1cnc2[nH]ccc2c1 | cell-free assay, competition with immobilised ligand | 1 µM | 81%
CCN1CCN(Cc2ccc(C(=O)Nc3ccc(C)c(Oc4ccc5c(c4)CC(=O)N5)c3)cc2C(F)(F)F)CC1 | binding, competition with immobilised ligand | 1 µM | 74%
COc1cnc(Nc2cccc(S(N)(=O)=O)c2)nc1N1CCN(c2ccccc2)C(=O)C1 | binding, competition with immobilised ligand | 1 µM | 91%
Nc1ncc2c(n1)-c1c([nH]c3ccc(C#CC4CC4)cc13)CCCC2 | binding, competition with immobilised ligand | 1 µM | 98%
CC1=C(C#N)C(c2ccc3c(c2)c(NC(=O)c2ccccc2C)nn3C)C(C#N)=C(C)N1 | cell-free assay, competition with immobilised ligand | 1 µM | 77%
COc1ccnn2ncc(-c3ccnc(N(C)C)n3)c12 | binding | 1 µM | 71%
Cn1cc(Cl)c2c(Oc3c(F)cc(Nc4cc(Cl)nc(N)n4)cc3F)ccnc21 | cell-free assay, competition with immobilised ligand | 0.1 µM | 85%
O=C(NCCCN1CCOCC1)c1ccc(Nc2ncc(Cl)c(-c3ccc(Cl)s3)n2)cc1 | binding, competition with immobilised ligand | 1 µM | 51%
CC1CCCN1c1nccc(-c2cnn3ncccc23)n1 (stereo not shown) | binding | 1 µM | 86%
O=C(c1ccc(Nc2nccc(-c3cc4ccccc4s3)n2)cc1)N1CCC(N2CCCC2)CC1 | binding, competition with immobilised ligand | 1 µM | 0.2%
COc1cnc(Nc2cccc(S(N)(=O)=O)c2)nc1N1CCN(c2ccccc2)CC1 | binding, competition with immobilised ligand | 1 µM | 89%
O=C(Nc1c[nH]nc1C(=O)NC1CCNCC1)c1cc(F)cc(F)c1 | binding, competition with immobilised ligand | 1 µM | 100%
CN(C)c1ncc(F)c(-c2cnn3ncccc23)n1 | binding | 1 µM | 70%
O=C(NCCCN1CCOCC1)c1ccc(Nc2nccc(-c3cc4ccccc4s3)n2)cc1 | binding, competition with immobilised ligand | 1 µM | 12%
O=C(Nc1ccc(Oc2ccc(F)cc2)cc1)N1CCc2ncccc2[C@H]1c1ccc(F)cc1 | cell-free assay, competition with immobilised ligand | 1 µM | 100%
N[C@H]1CCN(c2nccc(-c3cnn4ncccc34)n2)C1 | binding | 1 µM | 82%
C[C@@H](c1cccc(C#N)c1)n1cc(Cl)cc(C(N)=O)c1=N | cell-free assay, competition with immobilised ligand | 1 µM | 100%
c1cncc(-c2cccc(Nc3nccc(NC4CCCCC4)n3)c2)c1 | binding, competition with immobilised ligand | 10 µM | 87%
C[C@@H]1CCN(c2nccc(-c3cnn4ncccc34)n2)C1 | binding | 1 µM | 81%
COc1ccc2cc(OCC3(C(=O)O)CN(C(=O)c4ccc(F)cc4)C3)ccc2c1 | cell-free assay, competition with immobilised ligand | 1 µM | 100%
